Data as given in publication PMC6598219 (Saudi Pharmaceutical Journal : SPJ, 2019).
Values after ≈ are worked out from the molar mass of the structure shown.

Experiments:
[1] = DPPH free radical scavenging activity
Summary of the method: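 Test compound aliquots at 20, 40, 60, 80 and 100 µg/mL were added to 0.004% DPPH solution, and absorbance was read at 520 nm after 30 min. BHA served as reference and methanol as control. Inhibition % = (Ao − At)/Ao × 100, with Ao the control absorbance. Results given as mean ± SD.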

[2] = ABTS radical cation scavenging activity
Summary of the method: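 ABTS radical cation formed by mixing aqueous 7 mmol/L ABTS and 2.45 mmol/L potassium persulfate 1:1 and keeping in the dark 6 h at room temperature. The radical was diluted in ethanol and equilibrated at 30 °C. Test compound aliquots at 20, 40, 60, 80 and 100 µg/mL were added, incubated 30 °C for 20 min, and read at 734 nm with BHA as reference. Scavenging % = (Ac − Aa)/Ac × 100. Results given as mean ± SD.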

SMILES: COc1ccc(O)c(C(C)(C)C)c1 [BHA, butylated hydroxyanisole]
- DPPH free radical scavenging property (%) ([1]; at 100 µg/mL): 93.4 ± 1.6%
- IC50, DPPH free radical scavenging ([1]; mean of three replicates): 34.50 ± 6.20 µg/mL (≈ 191 µM)
- ABTS scavenging property (%) ([2]; at 100 µg/mL concentration): 98.20 ± 4.60%
- IC50, ABTS radical scavenging ([2]; mean of three replicates): 28.70 ± 5.20 µg/mL (≈ 159 µM)
